Publication PMC11378895 (Asian Journal of Pharmaceutical Sciences, 2024)
Where no end group is shown, it is not given here.

Legend:
LRG1 = target: T1, LRG1 (Homo sapiens, UniProt P02750); assay: LRG1 degradation in HK-2 cells; assay type: cell-based; details: various concentrations, Western blot (Fig. S9)
T1 sequence (P02750 36-347): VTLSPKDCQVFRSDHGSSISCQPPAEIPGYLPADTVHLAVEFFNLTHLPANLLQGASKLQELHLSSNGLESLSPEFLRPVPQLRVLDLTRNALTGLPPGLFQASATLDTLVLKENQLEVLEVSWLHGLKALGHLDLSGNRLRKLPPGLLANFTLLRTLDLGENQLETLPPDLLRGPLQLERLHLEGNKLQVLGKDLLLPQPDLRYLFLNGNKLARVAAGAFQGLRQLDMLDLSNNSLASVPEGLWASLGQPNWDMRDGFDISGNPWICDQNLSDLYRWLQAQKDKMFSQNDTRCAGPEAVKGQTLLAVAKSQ
Method in brief: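 HK-2 cells were seeded at 3 × 10^5 cells per well. After adherence, they were serum-starved 6 h, then treated with test compound at varying concentrations for 12 h. Harvested protein went to Western blot, with LRG1 normalised to GAPDH as internal control.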

HK-2 cells = assay: Cellular uptake by flow cytometry and confocal microscopy; assay type: cell-based, human; details: 10 µM, 1-h and 4-h incubation, flow cytometry, n = 3
Method in brief: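 HK-2 cells in DMEM with 10% FBS at 37 °C and 5% CO2, seeded at 3 × 10^5 cells per well. After adherence, they got medium with 10 µM Cy5-labelled test peptide or control peptide, some with TGF-β, for 1 h or 4 h. Flow cytometry quantified uptake (n = 3). For confocal imaging, the same treatment was followed by fixation and Hoechst 33342 nuclear stain.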

In the case of `Nc1cccc2c1CN(C1CCC(=O)NC1=O)C2=O` (centres unmarked) [lenalidomide, Lenalidomide], the “LRG1 degradation by the constituents (control degradation experiments)” value (LRG1) is reported as “none of these treatments led to LRG1 degradation”.

For “ET-Cy5: ET peptide labeled with cyanine dye Cy5 (ESYSAKHRIMLT; also: Cy5 label, position not given here)”, the “uptake by HK-2 cells compared with control peptide” value (HK-2 cells) was “markedly enhanced than MP-Cy5”.
